This note sets out measurements from ChEMBL document CHEMBL1138837, “Structure-activity study on the Phe side chain arrangement of endomorphins using conformationally constrained analogues” (J Med Chem, 2004).

The nature of data set [1]: Half-life in rat brain homogenate. The format is ADME. The procedure, abridged:
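Peptide from a 1 mM stock in 50 mM Tris-HCl, pH 7.4, was incubated at 37 °C with rat brain homogenate (5.4 mg/mL protein). Timed aliquots were acidified with 0.1 M HCl, centrifuged, and analysed by RP-HPLC with UV detection at 216 nm. The rate constant came from ln(A/A0) versus time (at least five points). Half-life assumed pseudo-first-order kinetics, from 3–5 measurements.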

The target of data set [2] is T1, Mu-type opioid receptor (Rattus norvegicus, UniProt P33535). In words: Displacement of [3H]DAMGO from Opioid receptor mu 1 of rat brain membranes. The format is cell membranes, Membrane. On the technique in general: In a radioligand displacement assay an active substance lowers the binding of a labelled ligand.
T1 sequence (P33535 whole entry): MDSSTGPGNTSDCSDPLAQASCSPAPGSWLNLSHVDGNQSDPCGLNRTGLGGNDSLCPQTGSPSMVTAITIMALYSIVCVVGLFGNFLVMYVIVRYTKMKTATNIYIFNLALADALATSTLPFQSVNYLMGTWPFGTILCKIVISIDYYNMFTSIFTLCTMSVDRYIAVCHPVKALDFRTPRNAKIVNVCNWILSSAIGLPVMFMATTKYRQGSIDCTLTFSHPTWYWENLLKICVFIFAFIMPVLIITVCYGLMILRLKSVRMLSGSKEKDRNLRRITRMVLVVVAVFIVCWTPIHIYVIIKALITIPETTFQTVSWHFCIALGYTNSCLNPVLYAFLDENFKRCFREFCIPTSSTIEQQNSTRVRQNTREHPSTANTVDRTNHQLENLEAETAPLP
Data set [3] concerns the target T1, Mu-type opioid receptor. Briefly: Displacement of [3H]endomorphin-2 from Opioid receptor mu 1 of rat brain membranes. The format is cell membranes, Membrane.
The species named for data set [4] is Rattus norvegicus. Briefly: In vitro percent maximal stimulation of [35S]GTP-gamma-S, binding by the compound in rat brain membranes. The settings on record: Membrane. The format is functional. The essentials: (§1)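 Rat brain membranes (about 10 µg protein) with 0.05 nM [35S]GTPγS, 100 µM GDP and compound at 10^-9–10^-5 M, in Tris-EGTA buffer (1 mM EGTA, 3 mM MgCl2, NaCl, pH 7.4), at 30 °C for 60 min. Basal binding was measured without compound; nonspecific binding with 100 µM GTPγS. GF/B filtration was used, with three experiments in triplicate. Stimulation is expressed as percent of specific binding.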
In general terms: GTPγS resists hydrolysis and so accumulates on activated G proteins.

For data set [5], the species on record is Rattus norvegicus. Briefly: In vitro effective dose against [35S]GTP-gamma-S, binding to rat brain membranes. The format is functional. Conditions: Membrane. The procedure, abridged: as §1
Data set [6] addresses Delta-type opioid receptor (Rattus norvegicus, UniProt P33533). Briefly: Displacement of [3H]Ile5,6-deltorphin II from opioid receptor delta 1 of rat brain membranes. The format is cell membranes, Membrane.
Data set [7] deals with T1, Mu-type opioid receptor. In words: In vitro binding affinity towards Opioid receptor mu 1 in rat brain membranes. The format is cell membranes. The procedure, abridged: (§2)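 Wistar rat brain membranes without cerebellum (300–500 µg protein) in 50 mM Tris-HCl, pH 7.4, for competition binding. Incubation was stopped by vacuum filtration on GF/C filters, with two ice-cold buffer washes, then scintillation counting. Nonspecific binding was defined with 10 µM naloxone. Each assay was run in duplicate and repeated at least three times, with nonlinear least-squares fitting.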

In data set [8] the target is T1, Mu-type opioid receptor. In words: Affinity for Opioid receptor mu 1 in rat brain membranes. The format is cell membranes. The procedure, abridged: as §2
Data set [9] has as its target Mu-type opioid receptor (Mus musculus, UniProt P42866). Briefly: Inhibition of Mu opioid receptor of mouse vas deferens. The procedure, abridged:
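Mouse vas deferens in Mg-free Krebs at 31 °C, 0.1 g initial tension, equilibrated 30 min under electrical stimulation. Inhibition of evoked contractions was measured with noncumulative dose–response curves, and IC50 was obtained by sigmoidal fitting.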

Data set [10] deals with Mu-type opioid receptor (Cavia porcellus, UniProt P97266). Briefly: Inhibition of Opioid receptor mu 1 of guinea pig ileum. The format is tissue-based. The essentials:
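Guinea pig ileum in Krebs solution at 37 °C, initial tension 0.8 g, equilibrated 60 min under electrical stimulation. Electrically evoked contractions were inhibited, using noncumulative dose–response curves, with IC50 from sigmoidal curve fitting.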

Molecules are shown by their SMILES. Residues, ends and D or L forms follow the SMILES beside them. A value given as a limit tells only on which side of the number the result lay.

One may read the half-life as how long it takes for the measured level to halve. High values mean slow loss, low ones fast loss. Usually Ki stands for the equilibrium dissociation constant of an inhibitor or competing ligand from its target. A lower Ki goes with higher affinity. The term IC50 denotes the concentration that gives 50% inhibition. A higher IC50 goes with lower potency.

Sequence of Mu-type opioid receptor (Cavia porcellus, UniProt P97266) (P97266 whole entry): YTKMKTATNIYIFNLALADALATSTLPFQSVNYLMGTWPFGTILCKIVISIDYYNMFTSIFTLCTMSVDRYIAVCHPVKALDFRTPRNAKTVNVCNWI
Sequence of Delta-type opioid receptor (P33533 whole entry): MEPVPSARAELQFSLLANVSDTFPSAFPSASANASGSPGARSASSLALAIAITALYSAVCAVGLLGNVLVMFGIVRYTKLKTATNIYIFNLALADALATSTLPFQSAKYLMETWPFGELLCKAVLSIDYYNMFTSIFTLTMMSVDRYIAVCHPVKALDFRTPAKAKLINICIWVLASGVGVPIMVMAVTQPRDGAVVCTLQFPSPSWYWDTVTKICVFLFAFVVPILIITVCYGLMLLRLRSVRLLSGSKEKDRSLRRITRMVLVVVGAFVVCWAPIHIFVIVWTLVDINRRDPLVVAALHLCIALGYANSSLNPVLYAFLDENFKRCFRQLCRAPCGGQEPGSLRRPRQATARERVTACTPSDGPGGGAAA
Sequence of Mu-type opioid receptor (Mus musculus, UniProt P42866) (P42866 whole entry): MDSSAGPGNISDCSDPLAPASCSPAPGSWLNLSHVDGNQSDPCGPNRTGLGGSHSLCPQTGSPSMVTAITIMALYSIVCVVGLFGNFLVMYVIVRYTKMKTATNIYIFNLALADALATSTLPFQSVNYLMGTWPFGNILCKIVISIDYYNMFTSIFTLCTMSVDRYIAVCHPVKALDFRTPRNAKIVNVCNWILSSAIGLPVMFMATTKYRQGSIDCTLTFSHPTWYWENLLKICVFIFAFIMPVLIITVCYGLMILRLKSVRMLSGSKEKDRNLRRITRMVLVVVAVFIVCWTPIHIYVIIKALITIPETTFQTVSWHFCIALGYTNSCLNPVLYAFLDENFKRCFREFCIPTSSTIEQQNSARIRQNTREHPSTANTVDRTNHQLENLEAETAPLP

For the molecule `C[C@@H](c1ccccc1)[C@H](NC(=O)[C@H](Cc1c[nH]c2ccccc12)NC(=O)[C@@H]1CCCN1C(=O)[C@@H](N)Cc1ccc(O)cc1)C(N)=O`, the half-life in data set [1] was determined as 10.7 min. The results for the Ki in [2] and in data set [3] were 0.8 nM and 0.47 nM, respectively. Further, the Max stimulation in data set [4] is 163%. The ED50 in data set [5] stood at 114 nM.
In turn, `C[C@@H](c1ccccc1)[C@@H](NC(=O)[C@@H]1CCCN1C(=O)[C@@H](N)Cc1ccc(O)cc1)C(=O)N[C@@H](Cc1ccccc1)C(N)=O` yielded a Ki in [6] above 10 µM. In data set [4], this molecule gave a Max stimulation of 103%. In data set [5], this molecule showed an ED50 of 53 nM.
In data set [7], `N[C@@H](Cc1ccc(O)cc1)C(=O)N1CCC[C@H]1C(=O)N[C@@H](Cc1ccccc1)C(=O)O` (H-Tyr-Pro-Phe-OH) gave a 50% inhibitory concentration (IC50) of 161 nM. The same molecule gave a Ki in [8] of 46.3 nM.
`C[C@H](c1ccccc1)[C@H](NC(=O)[C@@H]1CCCN1C(=O)[C@@H](N)Cc1ccc(O)cc1)C(=O)N[C@@H](Cc1ccccc1)C(N)=O`: in data set [6], the inhibitory constant (Ki) was above 10 µM. The Max stimulation in data set [4] was 146%. The same molecule gave an ED50 in [5] of 1800 nM.
In data set [6], `C[C@H](c1ccccc1)[C@@H](NC(=O)[C@@H]1CCCN1C(=O)[C@@H](N)Cc1ccc(O)cc1)C(=O)N[C@@H](Cc1ccccc1)C(N)=O` came in with an inhibition constant Ki of 6.76 µM. In addition, the Max stimulation in [4] was found to be 105%. This molecule also came in with an ED50 in data set [5] of 7.7 nM.
As for `C[C@H](c1ccccc1)[C@@H](NC(=O)[C@H](Cc1ccccc1)NC(=O)[C@@H]1CCCN1C(=O)[C@@H](N)Cc1ccc(O)cc1)C(N)=O`, the values for the Ki in data set [6], in data set [2] and in data set [3] were 5.18 µM, 250 nM and 127 nM, respectively. Also, the results for the half-inhibitory concentration (IC50) in data set [9] and in [10] were above 10000 nM and 816 nM, respectively. Further, the Max stimulation in data set [4] turned out to be 108%. The molecule further displayed an ED50 in data set [5] of 104 nM.
`C[C@@H](c1ccccc1)[C@@H](NC(=O)[C@H](Cc1c[nH]c2ccccc12)NC(=O)[C@@H]1CCCN1C(=O)[C@@H](N)Cc1ccc(O)cc1)C(N)=O`: the inhibitory constant (Ki) in data set [2] came out at 107 nM; in data set [3] it was 47 nM. The molecule further registered a Max stimulation in data set [4] of 124%. The ED50 in data set [5] turned out to be 784 nM.
`C[C@@H](c1ccccc1)[C@H](NC(=O)[C@H](Cc1ccccc1)NC(=O)[C@@H]1CCCN1C(=O)[C@@H](N)Cc1ccc(O)cc1)C(N)=O` yielded a half-life in [1] of 16.1 min. In addition, the inhibition constant Ki was found to be 6.36 µM in data set [6], 1.67 nM in data set [2] and 0.97 nM in data set [3]. For the same molecule, the half-maximal inhibitory concentration (IC50) in [9] worked out at 9.15 nM; in [10] it was 3.46 nM. In data set [4], this molecule showed a Max stimulation of 148%. Also, the ED50 in [5] turned out to be 139 nM.
On to `C[C@H](c1ccccc1)[C@@H](NC(=O)[C@H](Cc1c[nH]c2ccccc12)NC(=O)[C@@H]1CCCN1C(=O)[C@@H](N)Cc1ccc(O)cc1)C(N)=O`, for which the Ki was found to be 45.3 nM in [2] and 43.6 nM in data set [3]. The molecule further came in with a Max stimulation in [4] of 114%. The same molecule showed an ED50 in data set [5] of 1490 nM.
Take `NC(=O)[C@H](Cc1ccccc1)NC(=O)[C@H](Cc1ccccc1)NC(=O)[C@@H]1CCCN1C(=O)[C@@H](N)Cc1ccc(O)cc1` [ENDOMORPHIN 2]: the half-life in [1] was 3.8 min. The same molecule registered a Max stimulation in [4] of 213%.
On to `C[C@H](c1ccccc1)[C@H](NC(=O)[C@H](Cc1ccccc1)NC(=O)[C@@H]1CCCN1C(=O)[C@@H](N)Cc1ccc(O)cc1)C(N)=O`, for which the results for the Ki in data set [6], in data set [2] and in [3] were 4.9 µM, 69.5 nM and 23.4 nM, respectively. Also, the 50% inhibitory concentration (IC50) in data set [9] came to 235 nM; in [10], 89.9 nM. In addition, the Max stimulation in [4] amounted to 132%. In addition, the ED50 in data set [5] stood at 455 nM.
`NC(=O)[C@H](Cc1ccccc1)NC(=O)[C@H](Cc1c[nH]c2ccccc12)NC(=O)[C@@H]1CCCN1C(=O)[C@@H](N)Cc1ccc(O)cc1` [ENDOMORPHIN-1] yielded a half-life in [1] of 4.9 min. Further, the Max stimulation in [4] is 237%. Besides, the ED50 in data set [5] came to 289 nM.
Consider `C[C@H](c1ccccc1)[C@H](NC(=O)[C@H](Cc1c[nH]c2ccccc12)NC(=O)[C@@H]1CCCN1C(=O)[C@@H](N)Cc1ccc(O)cc1)C(N)=O`, for which the Ki in data set [2] is 26.3 nM; in data set [3], 23.4 nM. The molecule also came in with a Max stimulation in data set [4] of 126%. In addition, the ED50 in [5] amounted to 209 nM.
Consider `C[C@@H](c1ccccc1)[C@@H](NC(=O)[C@H](Cc1ccccc1)NC(=O)[C@@H]1CCCN1C(=O)[C@@H](N)Cc1ccc(O)cc1)C(N)=O`, for which the inhibitory constant (Ki) was above 10 µM in [6], 104 nM in data set [2] and 47.7 nM in data set [3]. For the same molecule, the IC50 was above 10000 nM in [9] and 589 nM in data set [10]. This molecule registered a Max stimulation in data set [4] of 115%. The ED50 in [5] was 572 nM.
In turn, `C[C@@H](c1ccccc1)[C@H](NC(=O)[C@@H]1CCCN1C(=O)[C@@H](N)Cc1ccc(O)cc1)C(=O)N[C@@H](Cc1ccccc1)C(N)=O` gave a Ki in [6] of 0.179 µM. The molecule further yielded a Max stimulation in data set [4] of 160%. The molecule also returned an ED50 in data set [5] of 1610 nM.
